Assay results reported in ChEMBL document CHEMBL5625173, “Antimycobacterial pyridine carboxamides: From design to in vivo activity” (Eur J Med Chem, 2023).
Converted amounts (≈) assume the structure as drawn.

Columns and labels:
[1] = Selectivity index, ratio of IC50 for cytotoxicity against human HepG2 cells to MIC for antimycobacterial activity against Mycobacterium tuberculosis H37Rv; assay type: toxicity, cell-based; settings: read-out: Selectivity Index
[2] = system: Mycolicibacterium aurum; experiment: Antimycobacterial activity against Mycobacterium aurum by alamar blue staining based microplate analysis; assay type: functional
Summary of the method: (§1)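 Microplate Alamar Blue assay, one of six mycobacterial strains tested (Mtb H37Rv, Mtb H37Ra, M. kansasii, M. avium, M. smegmatis, M. aurum); value reported as MIC.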

[3] = system: Mycobacterium tuberculosis; experiment: Antimycobacterial activity against Mycobacterium tuberculosis H37Rv by alamar blue staining based microplate analysis; assay type: functional
Summary of the method: (§2)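 Microplate Alamar Blue assay. MIC values read at pH 6.6 (neutral). One acidic-pH test at pH 5.6 is footnoted separately.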

[4] = system: Mycobacterium avium; experiment: Antimycobacterial activity against Mycobacterium avium by alamar blue staining based microplate analysis; assay type: functional; summary of the method: as §2
[5] = system: Mycobacterium kansasii; experiment: Antimycobacterial activity against Mycobacterium kansasii by alamar blue staining based microplate analysis; assay type: functional; summary of the method: as §1
[6] = system: Mycobacterium tuberculosis; experiment: Antimycobacterial activity against Mycobacterium tuberculosis H37Ra by alamar blue staining based microplate analysis; assay type: functional; summary of the method: as §2
[7] = system: Mycolicibacterium smegmatis; experiment: Antimycobacterial activity against Mycobacterium smegmatis by alamar blue staining based microplate analysis; assay type: functional; summary of the method: as §1
[8] = Cytotoxicity against human HepG2 cells assessed as inhibition of cell viability; assay type: toxicity, cell-based

Structure (SMILES)	selectivity ratio [1]	MIC [2] [mg/L]	MIC [3] [mg/L]	MIC [4] [mg/L]	MIC [5] [mg/L]	MIC [6] [mg/L]	MIC [7] [mg/L]	IC50 [8] [µM]
O=C(Nc1ccc(C(=O)O)c(O)c1)c1cccc(C(F)(F)F)n1	34.1	62.5 (≈ 192 µM)	3.13 (≈ 9.59 µM)	12.5 (≈ 38.3 µM)	12.5 (≈ 38.3 µM)	31.2 (≈ 95.8 µM)	250 (≈ 766 µM)	> 163
O=C(Nc1cnccn1)c1ccccn1		≥ 500	> 100	> 100	> 100	250 (≈ 1250 µM)	≥ 500	> 1000
O=C(O)c1ccc(NC(=O)c2ccc(Cl)nc2)cc1		250 (≈ 904 µM)	> 100	> 100	> 100	62.5 (≈ 226 µM)	≥ 500	> 250
Cc1cc(C(=O)Nc2ccc(C(=O)O)c(O)c2)cc(Cl)n1		≥ 500	50 (≈ 163 µM)	> 100	> 100	250 (≈ 815 µM)	≥ 500	> 1000
Nc1cncc(Cl)n1		≥ 500	> 100	> 100	> 100	≥ 500	≥ 500	> 1000
O=C(O)c1ccc(NC(=O)c2ccc3ccccc3n2)cc1	> 0.6	62.5 (≈ 214 µM)	25 (≈ 85.5 µM)	25 (≈ 85.5 µM)	25 (≈ 85.5 µM)	31.2 (≈ 107 µM)	≥ 500	> 50
Cc1cc(C(=O)Nc2cncc(Cl)n2)ccn1		250 (≈ 1010 µM)	> 100	> 100	> 100	≥ 500	≥ 500	> 1000
NC(=O)c1cnccn1 [PYRAZINAMIDE]		≥ 500	> 100	> 100	> 100	≥ 500	≥ 500	> 1000
O=C(Nc1ccc(C(=O)O)c(O)c1)c1cccc(Cl)n1	93.5	125 (≈ 427 µM)	3.13 (≈ 10.7 µM)	100 (≈ 342 µM)	> 100	125 (≈ 427 µM)	125 (≈ 427 µM)	> 1000
O=C(Nc1cnccn1)c1ccncc1		≥ 500	> 100	> 100	> 100	≥ 500	≥ 500	> 1000
O=C(O)c1ccc(NC(=O)c2cccc(C(F)(F)F)n2)cc1		62.5 (≈ 201 µM)	50 (≈ 161 µM)	> 100	50 (≈ 161 µM)	62.5 (≈ 201 µM)	≥ 500	> 248
O=C(Nc1cnccn1)c1ccc(C(F)(F)F)cn1		≥ 500	50 (≈ 186 µM)	> 100	6.25 (≈ 23.3 µM)	≥ 500	≥ 500	> 146
O=C(O)c1ccc(NC(=O)c2ccccn2)cc1		250 (≈ 1030 µM)	> 100	> 100	> 100	125 (≈ 516 µM)	≥ 500	> 250
COc1ccnc(C(=O)Nc2ccc(C(=O)O)c(O)c2)c1	185	62.5 (≈ 217 µM)	1.56 (≈ 5.41 µM)	> 100	> 100	31.2 (≈ 108 µM)	125 (≈ 434 µM)	> 1000
O=C(Nc1cnccn1)c1ccc2ccccc2n1		≥ 125	> 100	> 100	> 100	≥ 125	≥ 125	> 100
Nc1ccc(C(=O)O)cc1 [AMINOBENZOIC ACID]		250 (≈ 1820 µM)	> 100	> 100	> 100	250 (≈ 1820 µM)	≥ 500	> 1000
Nc1cnccn1		≥ 500	> 100	> 100	> 100	≥ 500	≥ 500	> 1000
